{"source": "paper PMC9049141", "about": "(RSC Advances, 2020)", "key": {"GK rats": {"system": "GK rats", "assay": "Modified multiple OGTTs", "format": "in vivo", "how_it_was_run": "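Male GK rats (purchased at 6–8 weeks) got one s.c. dose of saline, test compound (10, 30, 90 nmol kg−1) or a reference GLP-1 analog (90 nmol kg−1). Repeated oral glucose challenges followed, the first at 0.5 h after dosing. Glucose was read by glucometer. AUCs were taken for 0–2, 72–74 and 144–146 h, and the percent AUC reduction was calculated versus saline.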"}, "HSA": {"target": "HSA (Homo sapiens, UniProt P02768)", "sequence (P02768 25-609)": "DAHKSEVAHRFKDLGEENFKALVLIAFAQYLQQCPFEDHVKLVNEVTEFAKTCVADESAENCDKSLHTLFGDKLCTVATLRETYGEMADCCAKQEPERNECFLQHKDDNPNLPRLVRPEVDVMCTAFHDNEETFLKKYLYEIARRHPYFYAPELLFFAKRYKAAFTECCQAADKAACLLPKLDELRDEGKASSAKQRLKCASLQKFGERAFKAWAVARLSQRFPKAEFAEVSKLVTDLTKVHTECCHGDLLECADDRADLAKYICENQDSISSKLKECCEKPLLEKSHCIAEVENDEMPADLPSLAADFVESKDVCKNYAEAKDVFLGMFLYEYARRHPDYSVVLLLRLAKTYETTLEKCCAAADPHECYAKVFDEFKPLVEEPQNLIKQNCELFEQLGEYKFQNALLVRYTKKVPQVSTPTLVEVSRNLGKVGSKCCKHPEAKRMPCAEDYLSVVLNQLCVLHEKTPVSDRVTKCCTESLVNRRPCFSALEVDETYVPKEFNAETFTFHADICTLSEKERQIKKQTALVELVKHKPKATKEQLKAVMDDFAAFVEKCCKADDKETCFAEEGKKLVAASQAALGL", "assay": "Albumin binding affinity by surface plasmon resonance"}, "db/db mice [1]": {"system": "db/db mice", "assay": "Oral glucose tolerance test", "format": "in vivo", "how_it_was_run": "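Male db/db mice were fasted overnight and split into five groups. They received saline or test compound s.c. at 10, 30, 90 or 150 nmol kg−1, half an hour before an oral glucose load of 2.0 g kg−1. Blood glucose was read by handheld glucometer before and 15, 30, 60 and 120 min after the load. Data are mean ± SD with one-way ANOVA.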"}, "db/db mice [2]": {"system": "db/db mice", "assay": "Chronic in vivo study, 8 weeks, db/db mice", "settings": "for ALT / AST / HDL / LDL / LDL/HDL / TC / TG: db/db mice serum, 8 weeks twice-weekly s.c.; for decrease of OGTT AUC after 8 week treatment compared with day 0: n = 8", "how_it_was_run": "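Male db/db mice (purchased at 6–8 weeks, housed six per cage, 12 h light–dark) got twice-weekly s.c. saline, a reference GLP-1 analog (90 nmol kg−1) or test compound (10, 30, 90 nmol kg−1) for eight weeks. Blood biochemical parameters were measured on an automatic biochemical analyzer. Pancreas was paraffin-embedded and H&E-stained. Data are mean ± SD; one-way ANOVA, P < 0.05.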"}, "[3]": {"assay": "Plasma stability test in human plasma with or without HSA", "format": "in vitro ADME", "how_it_was_run": "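Albumin-depleted human plasma was prepared with a blue-dye albumin removal kit. Test peptides at a final 1 mg L−1 were incubated at 37 °C in human plasma with or without HSA. Samples were taken at time points from 0 to 144 h and analysed by LC-MS/MS.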"}, "[4]": {"assay": "Pharmacokinetic study in rhesus monkey", "format": "in vivo", "settings": "plasma, sc", "how_it_was_run": "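Male rhesus monkeys received one s.c. dose of test compound at 10, 30 or 90 nmol kg−1. Blood was drawn pre-dose and at 1, 2, 4, 8, 24, 36, 48, 72, 96, 120, 144 and 168 h. Intact peptide and free GLP-1 (A8Aib) in plasma were quantified by LC-MS/MS.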"}, "db/db mice [5]": {"system": "db/db mice", "assay": "Hypoglycemic duration test", "format": "in vivo", "settings": "non-fasted db/db mice", "how_it_was_run": "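Non-fasted db/db mice with free food and water got one s.c. dose of saline, a reference GLP-1 analog (90 nmol kg−1) or test compound (10, 30, 90 nmol kg−1). Tail-vein blood was sampled at 0, 0.5, 1, 2, 4, 8, 24, 36, 48, 72, 120, 168 and 216 h, with glucose by glucometer. Hypoglycemic duration was the time BGL stayed under 8.35 mmol L−1. Data are mean ± SD; one-way ANOVA.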"}, "[6]": {"settings": "single s.c. 10 nmol kg^−1, n = 8"}, "[7]": {"settings": "single s.c. 30 nmol kg^−1, n = 8"}, "[8]": {"settings": "single s.c. 90 nmol kg^−1, n = 8"}}, "note": "Square brackets hold non-standard residues; d marks the D form. Ends that are not written are not given here. * marks the point of attachment. FITC = O=C1OC2(c3ccc(O)cc3Oc3cc(O)ccc32)c2ccc(NC(=S)*)cc21; Palmitoyl = CCCCCCCCCCCCCCCC(=O)*; Aib = CC(C)(N)C(=O)O; Ahx = NCCCCCC(=O)O", "data": [{"substance": "{FITC-Ahx}-EYEEK(Palmitoyl)YEGGGGSGGGGSFNPRH[Aib]EGTFTSDVSSYLEGQAAKEFIAWLVKGRG (N-terminus assumed) [PES14]", "values": [{"measurement": "AUC-lowering percentage in third OGTT (144–146 h) versus placebo", "setting": "GK rats; [6]", "result": 22.1, "unit": "%"}, {"measurement": "AUC-lowering percentage in third OGTT (144–146 h) versus placebo", "setting": "GK rats; [7]", "result": 31.0, "unit": "%"}, {"measurement": "AUC-lowering percentage in third OGTT (144–146 h) versus placebo", "setting": "GK rats; [8]", "result": 44.7, "unit": "%"}, {"measurement": "k a", "setting": "HSA; SPR, BIAcoT200 system, HSA", "result": 14500, "unit": "M⁻¹ s⁻¹"}, {"measurement": "k d", "setting": "HSA; SPR, BIAcoT200 system, HSA", "result": 0.0101, "unit": "s⁻¹"}, {"measurement": "Kd", "setting": "HSA; human, HSA (human serum albumin), surface plasmon resonance", "result": 696, "unit": "nM"}, {"measurement": "glucose AUC in OGTT", "setting": "db/db mice [1]; single s.c. 90 nmol kg^−1, AUC0–120 min", "result": 780.17, "unit": "nmol/L/min"}, {"measurement": "glucose AUC in OGTT", "setting": "db/db mice [1]; single s.c. 150 nmol kg^−1, AUC0–120 min", "result": 738.56, "unit": "nmol/L/min"}, {"measurement": "ALT", "setting": "db/db mice [2]; 10 nM kg^−1, mean ± SD n = 8", "result": "59.2 ± 2.8", "unit": "IU L^−1"}, {"measurement": "AST", "setting": "db/db mice [2]; 10 nM kg^−1, mean ± SD n = 8", "result": "158 ± 12.2", "unit": "IU L^−1"}, {"measurement": "HDL", "setting": "db/db mice [2]; 10 nM kg^−1, mean ± SD n = 8", "result": "2.5 ± 0.6", "unit": "mmol/L"}, {"measurement": "LDL", "setting": "db/db mice [2]; 10 nM kg^−1, mean ± SD n = 8", "result": "1.6 ± 0.3", "unit": "mmol/L"}, {"measurement": "LDL/HDL", "setting": "db/db mice [2]; 10 nM kg^−1, mean ± SD n = 8", "result": "0.64 ± 0.19"}, {"measurement": "TC", "setting": "db/db mice [2]; 10 nM kg^−1, mean ± SD n = 8", "result": "4.8 ± 0.6", "unit": "mmol/L"}, {"measurement": "TG", "setting": "db/db mice [2]; 10 nM kg^−1, mean ± SD n = 8", "result": "1.1 ± 0.1", "unit": "mmol/L"}, {"measurement": "ALT", "setting": "db/db mice [2]; 30 nM kg^−1, mean ± SD n = 8", "result": "55.0 ± 4.0", "unit": "IU L^−1"}, {"measurement": "AST", "setting": "db/db mice [2]; 30 nM kg^−1, mean ± SD n = 8", "result": "140 ± 9.9", "unit": "IU L^−1"}, {"measurement": "HDL", "setting": "db/db mice [2]; 30 nM kg^−1, mean ± SD n = 8", "result": "2.5 ± 0.5", "unit": "mmol/L"}, {"measurement": "LDL", "setting": "db/db mice [2]; 30 nM kg^−1, mean ± SD n = 8", "result": "1.4 ± 0.2", "unit": "mmol/L"}, {"measurement": "LDL/HDL", "setting": "db/db mice [2]; 30 nM kg^−1, mean ± SD n = 8", "result": "0.44 ± 0.15"}, {"measurement": "TC", "setting": "db/db mice [2]; 30 nM kg^−1, mean ± SD n = 8", "result": "4.4 ± 0.3", "unit": "mmol/L"}, {"measurement": "TG", "setting": "db/db mice [2]; 30 nM kg^−1, mean ± SD n = 8", "result": "1.0 ± 0.7", "unit": "mmol/L"}, {"measurement": "area and number of pancreatic islets", "setting": "db/db mice [2]; db/db mice, 8 weeks, H&E staining, compared with saline", "result": "increased"}, {"measurement": "reduction of LDL/HDL ratio", "setting": "db/db mice [2]; db/db mice, after 8 week exposure", "result": "up to 47%"}, {"measurement": "insulin immunoreactivity", "setting": "db/db mice [2]; db/db mice, chronic treatment 8 weeks, pancreas sections", "result": "preserved proper insulin immunoreactivity"}, {"measurement": "decrease of OGTT AUC after 8 week treatment compared with day 0", "setting": "db/db mice [2]; db/db mice, twice-weekly s.c. 10 nmol kg^−1, 8 weeks", "result": 17.1, "unit": "%"}, {"measurement": "decrease of OGTT AUC after 8 week treatment compared with day 0", "setting": "db/db mice [2]; db/db mice, twice-weekly s.c. 30 nmol kg^−1, 8 weeks", "result": 28.9, "unit": "%"}, {"measurement": "decrease of OGTT AUC after 8 week treatment compared with day 0", "setting": "db/db mice [2]; db/db mice, twice-weekly s.c. 90 nmol kg^−1, 8 weeks", "result": 58.2, "unit": "%"}, {"measurement": "body weight gain, food intake and fat%", "setting": "db/db mice [2]; db/db mice, twice-weekly s.c. 10, 30 and 90 nmol kg^−1, 56 days, vs saline", "result": "obviously reduction"}, {"measurement": "half-life at 1 mg L^−1", "setting": "[3]; human plasma with HSA", "result": "> 72", "unit": "h"}, {"measurement": "half-life at 1 mg L^−1", "setting": "[3]; human plasma without albumin (HSA-free)", "result": 60.1, "unit": "h"}, {"measurement": "half-life", "setting": "[4]; 10 nmol kg^−1", "result": 62.6, "unit": "h"}, {"measurement": "half-life", "setting": "[4]; 30 nmol kg^−1", "result": 78.8, "unit": "h"}, {"measurement": "half-life", "setting": "[4]; 90 nmol kg^−1", "result": 95.1, "unit": "h"}, {"measurement": "time hypoglycemic effects maintained", "setting": "db/db mice [5]; single s.c. 10 nmol kg^−1", "result": "more than 120 h"}, {"measurement": "decrease of BGL AUC for 0–192 h compared with saline", "setting": "db/db mice [5]; [6]", "result": 38.4, "unit": "%"}, {"measurement": "time hypoglycemic effects maintained", "setting": "db/db mice [5]; single s.c. 30 nmol kg^−1", "result": "> 168", "unit": "h"}, {"measurement": "decrease of BGL AUC for 0–192 h compared with saline", "setting": "db/db mice [5]; [7]", "result": 49.3, "unit": "%"}, {"measurement": "duration for BGLs rebound over 8.35 mmol L^−1", "setting": "db/db mice [5]; [7]", "result": 22.3, "unit": "h"}, {"measurement": "time hypoglycemic effects maintained", "setting": "db/db mice [5]; single s.c. 90 nmol kg^−1", "result": "> 216", "unit": "h"}, {"measurement": "decrease of BGL AUC for 0–192 h compared with saline", "setting": "db/db mice [5]; [8]", "result": 65.0, "unit": "%"}, {"measurement": "duration for BGLs rebound over 8.35 mmol L^−1", "setting": "db/db mice [5]; [8]", "result": 50.8, "unit": "h"}, {"measurement": "time for BGLs to reach the normoglycemic value", "setting": "db/db mice [5]; single s.c. 30 and 90 nmol kg^−1", "result": "≤ 2", "unit": "h"}]}]}
